ChEMBL document CHEMBL1142253, “Development of dimeric modulators for anti-apoptotic Bcl-2 proteins” (Bioorg Med Chem Lett, 2008)

Tests used:
[1] = Induction of cytochrome c release from mouse liver mitochondria; type: functional
Procedure, shortened: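 Mouse liver mitochondria were isolated by differential centrifugation in Tris-MOPS/EGTA/sucrose buffer pH 7.4 and diluted to 1mg/ml in KCl-based buffer. They were incubated 1 hour at 30 °C with increasing compound concentrations, with DMSO kept equal, then pelleted at 13,000g for 10 minutes. Cytochrome c release was assessed, and the concentration giving 50% release was reported.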

[2] = target: Apoptosis regulator Bcl-2 (Homo sapiens, UniProt P10415); assay: Inhibition of Bak peptide binding to human recombinant Bcl2
Procedure, shortened: (§1)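 Fluorescence polarization competition against 50 nM fluorescein-labelled Bak peptide, in PBS pH 7.0 with 1 mM DTT. Protein set for 60% peptide complex: Bcl-2 1000 nM, Bcl-XL 880nM, Bcl-w 1200 nM. Compounds added from 3-fold DMSO stock dilutions (10 mM down). Incubation 1 h at 23 °C, read in mP, peptide-only interference subtracted. Ki fitted from FP change versus competitor concentration.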

[3] = target: T1, Bcl-2-like protein 2 (Homo sapiens, UniProt Q92843); assay: Inhibition of Bak peptide binding to human recombinant Bcl-w; procedure, shortened: as §1
T1 sequence (Q92843 whole entry): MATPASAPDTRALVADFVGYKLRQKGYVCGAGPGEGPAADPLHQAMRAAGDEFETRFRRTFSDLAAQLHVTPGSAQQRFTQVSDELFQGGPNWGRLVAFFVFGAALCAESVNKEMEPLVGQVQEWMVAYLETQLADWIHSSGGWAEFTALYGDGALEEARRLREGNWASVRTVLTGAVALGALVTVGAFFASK

Chain of Apoptosis regulator Bcl-2 (P10415 whole entry): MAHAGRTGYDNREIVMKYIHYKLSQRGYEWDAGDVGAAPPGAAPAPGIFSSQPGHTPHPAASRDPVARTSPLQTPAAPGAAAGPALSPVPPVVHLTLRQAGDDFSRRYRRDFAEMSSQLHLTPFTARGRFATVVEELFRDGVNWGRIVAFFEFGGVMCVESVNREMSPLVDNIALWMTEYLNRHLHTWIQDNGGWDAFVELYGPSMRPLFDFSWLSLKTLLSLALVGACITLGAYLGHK

IC50 [1] [µM]	Ki [2] [µM]	Ki [3] [µM]	Structure (SMILES)
69.1			O=C(O)[C@H](Cc1ccccc1)N1C(=O)/C(=C/c2ccc(Br)cc2)SC1=S
	161	88.3	O=C(OCCOCCOCCOC(=O)[C@H](Cc1ccccc1)N1C(=O)/C(=C/c2ccc(Br)cc2)SC1=S)[C@H](Cc1ccccc1)N1C(=O)/C(=C/c2ccc(Br)cc2)SC1=S
	260	116	CCOC(=O)[C@H](Cc1ccccc1)N1C(=O)/C(=C/c2ccc(Br)cc2)SC1=S
	4.3	2.2	O=C(O)[C@H](Cc1ccccc1)N1C(=O)/C(=C/c2ccc(OCCOCCOc3ccc(/C=C4\SC(=S)N([C@@H](Cc5ccccc5)C(=O)O)C4=O)cc3)cc2)SC1=S
	243	101	O=C(OCCOC(=O)[C@H](Cc1ccccc1)N1C(=O)/C(=C/c2ccc(Br)cc2)SC1=S)[C@H](Cc1ccccc1)N1C(=O)/C(=C/c2ccc(Br)cc2)SC1=S
	21.2	13.7	O=C(O)[C@H](Cc1ccccc1)N1C(=O)/C(=C/c2ccc(OCCOCCOCCOc3ccc(/C=C4\SC(=S)N([C@@H](Cc5ccccc5)C(=O)O)C4=O)cc3)cc2)SC1=S
	> 1000	99	O=C(OCCOCCOC(=O)[C@H](Cc1ccccc1)N1C(=O)/C(=C/c2ccc(Br)cc2)SC1=S)[C@H](Cc1ccccc1)N1C(=O)/C(=C/c2ccc(Br)cc2)SC1=S
	226	39.2	CCOC(=O)[C@H](Cc1ccccc1)N1C(=O)/C(=C/c2ccc(OCOc3ccc(/C=C4\SC(=S)N([C@@H](Cc5ccccc5)C(=O)OCC)C4=O)cc3)cc2)SC1=S
6.1	1.7	1.3	O=C(O)[C@H](Cc1ccccc1)N1C(=O)/C(=C/c2ccc(OCCOc3ccc(/C=C4\SC(=S)N([C@@H](Cc5ccccc5)C(=O)O)C4=O)cc3)cc2)SC1=S
	4.3	2.3	O=C(O)[C@H](Cc1ccccc1)N1C(=O)/C(=C/c2ccc(OCOc3ccc(/C=C4\SC(=S)N([C@@H](Cc5ccccc5)C(=O)O)C4=O)cc3)cc2)SC1=S
